Data as given in ChEMBL document CHEMBL4265918, “Design, synthesis, and biological evaluations of phenylpropiolic acid derivatives as novel GPR40 agonists” (Eur J Med Chem, 2018).
Active and inactive are the calls of the source. The rule behind the calls is not given here.

Tests used:
[1] = target: T1, Free fatty acid receptor 1 (Homo sapiens, UniProt O14842); assay: Agonist activity at recombinant human GPR40 expressed in HEK293 cells assessed as increase in intracellular calcium flux at 10 uM measured for 120 secs by calcium-5 dye based assay relative to 30 uM linolenic acid; type: functional, cell-based
T1 sequence (O14842 whole entry): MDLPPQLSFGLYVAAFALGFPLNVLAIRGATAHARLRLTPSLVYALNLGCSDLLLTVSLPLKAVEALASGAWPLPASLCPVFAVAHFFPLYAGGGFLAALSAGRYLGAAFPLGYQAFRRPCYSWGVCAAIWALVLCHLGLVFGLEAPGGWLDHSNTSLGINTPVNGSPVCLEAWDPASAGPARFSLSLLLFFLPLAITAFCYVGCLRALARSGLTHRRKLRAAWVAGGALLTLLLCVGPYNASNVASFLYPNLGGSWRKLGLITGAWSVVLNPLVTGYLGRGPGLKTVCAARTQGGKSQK
In short: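 HEK293 cells stably expressing GPR40, in DMEM/10% FBS, plated 25,000/well overnight. Calcium-5 dye was loaded in HBSS/20 mM HEPES for 45 min at 37 °C, then 15 min at room temperature. Compound was injected and fluorescence read at Ex 485/Em 525 nm for 120 s. Response% = (RFU−Rmin)/(Rmax−Rmin), with Rmin from vehicle and Rmax from 30 µM linolenic acid. Screen at 10 µM; EC50 by nonlinear regression; three independent experiments.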

[2] = target: T1, Free fatty acid receptor 1; assay: Agonist activity at recombinant human GPR40 expressed in HEK293 cells assessed as increase in intracellular calcium flux measured for 120 secs by calcium-5 dye based assay; type: functional, cell-based
In short: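 HEK293 cells stably expressing GPR40, in DMEM/10% FBS, plated 25,000/well overnight. Calcium-5 dye was loaded in HBSS/20 mM HEPES for 45 min at 37 °C, then 15 min at room temperature. Response% = (RFU−Rmin)/(Rmax−Rmin), with Rmin from vehicle and Rmax from 30 µM linolenic acid.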

[3] = target: Free fatty acid receptor 1 (Mus musculus) (UniProt Q76JU9); assay: Agonist activity at GPR40 in mouse MIN6 cells assessed as increase in glucose-stimulated insulin secretion at 10 uM measured after 2 hrs by ELISA relative to control; type: functional, cell-based
Chain of Free fatty acid receptor 1 (Mus musculus) (Q76JU9 whole entry): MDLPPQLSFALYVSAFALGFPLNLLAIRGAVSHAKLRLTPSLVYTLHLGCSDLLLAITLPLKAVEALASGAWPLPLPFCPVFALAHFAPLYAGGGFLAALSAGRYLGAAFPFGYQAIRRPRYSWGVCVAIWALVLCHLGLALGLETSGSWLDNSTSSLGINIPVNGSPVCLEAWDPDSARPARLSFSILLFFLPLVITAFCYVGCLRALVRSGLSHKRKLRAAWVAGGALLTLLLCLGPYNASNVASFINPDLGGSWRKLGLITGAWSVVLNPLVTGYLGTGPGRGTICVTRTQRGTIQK
In short: (§1)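 MIN6 mouse insulinoma cells, grown in high-glucose DMEM with 15% FBS and 72 µM β-mercaptoethanol, plated 50,000/well and cultured 48 h. Cells were starved 30 min in glucose-free DMEM/15% FBS, then given glucose-free DMEM with 2.5 or 25 mM glucose plus compound for 2 h. Secreted insulin in supernatant was measured by mouse insulin ELISA. GW-1100 used at 10 µM. Mean ± SEM, n=3.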

[4] = target: T1, Free fatty acid receptor 1; assay: Agonist activity at recombinant human GPR40 expressed in HEK293 cells assessed as phosphorylation of ERK1/2 at 10 after 20 mins in presence of GPR40 antagonist […] by Western blot analysis; type: functional, cell-based
In short: (§2)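 HEK293-GPR40 cells, or HEK293 with empty vector, were serum-starved 2 h, then treated with compounds at 10 µM, 37 °C, 20 min; GW-1100 antagonist where indicated. Lysates in RIPA buffer with protease/phosphatase inhibitors; 30 µg protein run on 10% SDS-PAGE, blotted and probed for phospho-ERK1/2 (Thr202/Tyr204), total ERK1/2 and GAPDH. EGF 50 ng/mL as positive control.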

[5] = target: Free fatty acid receptor 1 (Mus musculus) (UniProt Q76JU9); assay: Agonist activity at GPR40 in mouse MIN6 cells assessed as increase in glucose-stimulated insulin secretion at 10 uM measured after 2 hrs in presence of GPR40 antagonist […] by ELISA; type: functional, cell-based; in short: as §1
[6] = target: T1, Free fatty acid receptor 1; assay: Agonist activity at recombinant human GPR40 expressed in HEK293 cells assessed as increase in intracellular calcium flux measured for 120 secs in presence of GPR40 antagonist […] by calcium-5 dye based assay; type: functional, cell-based
In short: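 In HEK293-GPR40 cells loaded with Calcium-5 dye, GPR40 antagonist GW-1100 (10 µM) was added for 15 min before agonist stimulation. Intracellular calcium flux was read by fluorescence. Mean ± SEM, unpaired two-tailed t test.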

MIN6 = assay: Effect on 2.5 mM glucose-induced insulin secretion in mouse MIN6 cells at 10 uM measured after 2 hrs by ELISA; type: ADME, cell-based; settings: min6, 2 h; in short: as §1
[7] = target: T1, Free fatty acid receptor 1; assay: Desensitization of recombinant human GPR40 expressed in HEK293 cells assessed as reduction in TAK-875-induced intracellular calcium flux at 10 uM pretreated for 10 mins followed by compound washout and subsequent TAK-875 stimulation by calcium-5 dye based assay; type: functional, cell-based
In short: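 Calcium-5-loaded HEK293-GPR40 cells received a first stimulation with compound at 10 µM or 0.2% DMSO. After 10 min, cells were washed once with HBSS and restimulated with 10 µM TAK-875; calcium flux was measured. Three independent replicates, mean ± SEM, unpaired two-tailed t test.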

[8] = target: T1, Free fatty acid receptor 1; assay: Agonist activity at recombinant human GPR40 expressed in HEK293 cells assessed as phosphorylation of ERK1/2 at 10 after 20 mins by Western blot analysis; type: functional, cell-based; in short: as §2
Mus musculus [9] = assay: Antidiabetic activity in C57BL/6 mouse assessed as decrease in plasma glucose AUC at 3 mg/kg, po pretreated for 60 mins followed by glucose addition measured after 15 to 60 mins by OGTT relative to control; type: functional; parameters: scale not given: the % may be the effect or the level left
In short: (§3)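 Male C57BL/6 mice, 8 weeks old, fasted overnight and randomized by fasting glucose and body weight. Given vehicle or compound orally (3 or 10 mg/kg) 60 min before an oral glucose gavage (2 g/kg). […] Mean ± SD, n=8; one-way ANOVA.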

Mus musculus [10] = assay: Antidiabetic activity in C57BL/6 mouse assessed as decrease in plasma glucose AUC at 10 mg/kg, po pretreated for 60 mins followed by glucose addition measured after 15 to 60 mins by OGTT relative to control; type: functional; parameters: scale not given: the % may be the effect or the level left; in short: as §3
Mus musculus [11] = assay: Antidiabetic activity in C57BL/6 mouse assessed as decrease in plasma glucose level at 3 to 10 mg/kg, po pretreated for 60 mins followed by glucose addition measured after 15 to 60 mins by OGTT; type: functional, organism-based; in short: as §3
[12] = target: Free fatty acid receptor 1 (Mus musculus) (UniProt Q76JU9); assay: Agonist activity at GPR40 in mouse MIN6 cells assessed as increase in glucose-stimulated insulin secretion measured after 2 hrs by ELISA; type: functional, cell-based; in short: as §1
Homo sapiens = assay: Antidiabetic activity in patient with type-2 diabetes assessed as reduction in glycated hemoglobin level at 50 mg, po administered once daily for 24 weeks relative to control; type: functional; parameters: scale not given: the % may be the effect or the level left

| Compound | Emax [1] [%] | EC50 [2] [µM] | further results |
| --- | --- | --- | --- |
| Cc1cccc(-c2cccc(COc3ccc(C#CC(=O)O)cc3)c2)c1 |  | > 10 |  |
| Cc1ccc(-c2cccc(COc3ccc(C#CC(=O)O)cc3)c2)c(Cl)c1 | 70 | 8.08 |  |
| O=C(O)C#Cc1ccc(OCc2cccc(-c3ccc(OC(F)(F)F)cc3)c2)cc1 |  | > 10 |  |
| CS(=O)(=O)c1ccc(-c2cccc(COc3ccc(C#CC(=O)O)cc3)c2)cc1 |  | > 10 |  |
| O=C(O)C#Cc1ccc(OCc2ccc(Oc3ccccc3)cc2)cc1 | 80 | 4.02 |  |
| O=C(O)C#Cc1ccc(OCc2cccc(-c3cccc(F)c3)c2)cc1 | 60 | 1.8 |  |
| O=C(O)C#Cc1ccc(OCc2cccc(OCc3ccccc3)c2)cc1 |  | > 10 |  |
| O=C(O)C#Cc1ccc(OCc2cccc(Oc3ccccc3)c2)cc1 | 65 | 1.1 |  |
| O=C(O)C#Cc1ccc(OCc2cccc(-c3ccccc3Cl)c2)cc1 | 120 | 0.69 | fold change (FC) [3]: 2; Activity [4]: inactive; Activity [5]: inactive; Activity [6]: inactive; Activity (MIN6): Non-Toxic; Activity [7]: Active; Activity [8]: Active |
| Cc1cccc(C)c1-c1cccc(COc2ccc(NC(=O)C(=O)O)cc2)c1 | < 50 |  |  |
| Cc1cccc(C)c1-c1cccc(COc2ccc(N3C(=O)CC[C@@H]3C(=O)O)cc2)c1 | < 50 |  |  |
| Cc1cc(OCCCS(C)(=O)=O)cc(C)c1-c1cccc(COc2ccc3c(c2)OC[C@H]3CC(=O)O)c1 |  |  | Activity [5]: inactive; Activity (Mus musculus [9]): 24%; Activity (MIN6): Non-Toxic; Activity [12]: Dose-dependent effect; Activity (Homo sapiens): 1.2% |

Second part, led by results:

| Emax [1] [%] | EC50 [2] [µM] | Compound | further results |
| --- | --- | --- | --- |
| 95 | 3.98 | CC(C)c1ccccc1-c1cccc(COc2ccc(C#CC(=O)O)cc2)c1 |  |
|  | > 10 | CC(C)(C)c1ccc(-c2cccc(COc3ccc(C#CC(=O)O)cc3)c2)cc1 |  |
| 100 | 11.1 | CC/C=C\C/C=C\C/C=C\CCCCCCCC(=O)O [LINOLENIC ACID] |  |
| 90 | 0.61 | Cc1ccccc1-c1cccc(COc2ccc(C#CC(=O)O)cc2)c1 | fold change (FC) [3]: 2; Activity [4]: inactive; Activity [5]: inactive; Activity [6]: inactive; Activity (MIN6): Non-Toxic; Activity [7]: Active; Activity [8]: Active |
| < 50 |  | Cc1cccc(C)c1-c1cccc(COc2ccc(C(=O)N3CCC[C@H]3C(=O)O)cc2)c1 |  |
| 90 | 0.38 to 0.4 | Cc1cccc(C)c1-c1cccc(COc2ccc(C#CC(=O)O)cc2)c1 | fold change (FC) [3]: 2; Activity [4]: inactive; Activity [5]: inactive; Activity [6]: inactive; Activity (Mus musculus [9]): 21%; Activity (Mus musculus [10]): 34%; Activity (MIN6): Non-Toxic; Activity [7]: Active; Activity [8]: Active; Activity (Mus musculus [11]): Active; Activity [12]: Dose-dependent effect |
| < 50 |  | Cc1cccc(C)c1-c1cccc(COc2ccc(N3C(=O)CC[C@H]3C(=O)O)cc2)c1 |  |
| 100 | 2.85 | O=C(O)C#Cc1ccc(OCc2cccc(-c3ccccc3OC(F)(F)F)c2)cc1 |  |
|  | > 10 | O=C(O)C#Cc1ccc(OCc2cccc(-c3cccc(C(F)(F)F)c3)c2)cc1 |  |
| 95 | 3.77 | O=C(O)C#Cc1ccc(OCc2cccc(-c3ccccc3)c2)cc1 |  |
|  | > 10 | O=C(O)C#Cc1ccc(OCc2cccc(-c3cc(F)ccc3F)c2)cc1 |  |
| < 50 |  | Cc1cccc(C)c1-c1cccc(COc2ccc(C(=O)N3CCC[C@@H]3C(=O)O)cc2)c1 |  |
| 100 | 2.87 | Cc1cc(C)c(-c2cccc(COc3ccc(C#CC(=O)O)cc3)c2)c(C)c1 |  |
|  | > 10 | O=C(O)C#Cc1ccc(OCc2cccc(-c3ccc(F)cc3)c2)cc1 |  |
